Assays:
Format in all cases: cell-based
[1] = target: T1, Multidrug resistance-associated protein 1 (Homo sapiens, UniProt P33527); assay: Inhibition of MRP1 in human 2008/MRP1 cells assessed as potentiation of doxorubicin-induced cytotoxicity by measuring cell survival at 2 uM after 5 days by MTS assay relative to control; conditions: 120 h
Procedure, shortened: (§1)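 2008/MRP1 cells (retroviral human MRP1 transfectant; RPMI 1640, 10% FBS) at 4,000 per well, with 100 nM doxorubicin plus crude, unpurified click products in DMSO: 2 µM in the primary screen, 1 µM in the secondary. Incubated 5 days at 37 °C. MTS/PMS added for 2 h at 37 °C, absorbance read at 490 nm. % survival is relative to wells without DOX or product. Run in triplicate, at least three experiments.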

[2] = target: T1, Multidrug resistance-associated protein 1; assay: Inhibition of MRP1 in human 2008/MRP1 cells assessed as potentiation of doxorubicin-induced cytotoxicity by measuring cell survival at 1 uM after 5 days by MTS assay relative to control; conditions: 120 h; procedure, shortened: as §1
[3] = Cytotoxicity against human 2008/MRP1 cells assessed as cell survival at 2 uM after 5 days by MTS assay relative to control; conditions: read-out: Survival
L929 = assay: Cytotoxicity against mouse L929 cells assessed as reduction in cell survival after 5 days by MTS assay; conditions: L929, 120 h
Homo sapiens = species: Homo sapiens; assay: Inhibition of P-gp in human LCC6MDR cells assessed as potentiation of paclitaxel-induced cytotoxicity by measuring fold reduction in paclitaxel IC50 at 1 uM after 5 days by MTS assay relative to paclitaxel alone

T1 sequence (P33527 whole entry): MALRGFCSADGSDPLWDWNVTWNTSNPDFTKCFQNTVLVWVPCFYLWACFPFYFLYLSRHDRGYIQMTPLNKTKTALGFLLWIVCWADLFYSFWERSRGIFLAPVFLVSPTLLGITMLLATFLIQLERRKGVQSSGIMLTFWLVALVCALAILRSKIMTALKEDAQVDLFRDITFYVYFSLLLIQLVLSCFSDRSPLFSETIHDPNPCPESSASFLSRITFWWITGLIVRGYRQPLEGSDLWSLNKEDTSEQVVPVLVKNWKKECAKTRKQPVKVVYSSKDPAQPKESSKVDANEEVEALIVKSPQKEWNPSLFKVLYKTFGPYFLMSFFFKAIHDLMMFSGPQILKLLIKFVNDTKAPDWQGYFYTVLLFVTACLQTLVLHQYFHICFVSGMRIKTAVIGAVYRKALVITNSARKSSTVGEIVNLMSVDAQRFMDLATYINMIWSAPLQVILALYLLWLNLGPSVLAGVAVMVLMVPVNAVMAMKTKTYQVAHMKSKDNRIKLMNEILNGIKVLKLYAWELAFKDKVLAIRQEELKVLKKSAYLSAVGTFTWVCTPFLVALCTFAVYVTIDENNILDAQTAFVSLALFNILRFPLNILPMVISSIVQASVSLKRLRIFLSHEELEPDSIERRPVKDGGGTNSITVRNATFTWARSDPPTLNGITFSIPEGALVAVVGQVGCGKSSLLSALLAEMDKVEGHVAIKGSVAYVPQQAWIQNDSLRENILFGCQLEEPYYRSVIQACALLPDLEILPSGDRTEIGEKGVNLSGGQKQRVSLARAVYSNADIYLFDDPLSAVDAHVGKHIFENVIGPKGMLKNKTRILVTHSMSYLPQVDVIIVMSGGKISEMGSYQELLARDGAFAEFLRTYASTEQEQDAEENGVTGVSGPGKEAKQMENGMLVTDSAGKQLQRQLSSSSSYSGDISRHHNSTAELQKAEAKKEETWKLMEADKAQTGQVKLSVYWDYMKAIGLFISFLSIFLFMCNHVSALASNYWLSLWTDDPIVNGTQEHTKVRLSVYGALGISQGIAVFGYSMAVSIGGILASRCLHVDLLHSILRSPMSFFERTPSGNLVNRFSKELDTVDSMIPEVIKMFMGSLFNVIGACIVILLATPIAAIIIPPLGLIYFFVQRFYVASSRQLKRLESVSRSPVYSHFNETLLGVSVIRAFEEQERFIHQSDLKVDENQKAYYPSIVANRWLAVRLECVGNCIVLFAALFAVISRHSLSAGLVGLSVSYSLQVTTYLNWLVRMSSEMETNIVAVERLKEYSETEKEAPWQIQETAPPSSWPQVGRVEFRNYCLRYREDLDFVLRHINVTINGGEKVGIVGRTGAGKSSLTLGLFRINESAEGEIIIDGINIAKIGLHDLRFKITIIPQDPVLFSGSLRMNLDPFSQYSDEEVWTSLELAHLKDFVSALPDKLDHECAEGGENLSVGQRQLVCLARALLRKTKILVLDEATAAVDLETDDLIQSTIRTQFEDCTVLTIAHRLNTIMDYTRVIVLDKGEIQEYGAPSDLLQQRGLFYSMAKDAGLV

| Compound | Survival [1] [%] | Survival [2] [%] | viability at 120 h, 2 µM [3] [%] | IC50 (L929) [µM] | Ratio IC50 (Homo sapiens) |
| --- | --- | --- | --- | --- | --- |
| O=c1cc(-c2ccccc2)oc2cc(OCCN(Cc3ccccc3)Cc3cn(CCOCCOc4ccc(-c5oc6ccccc6c(=O)c5OCc5ccccc5)cc4)nn3)ccc12 | 49 | 53 | 82 |  |  |
| O=C1c2ccccc2C(=O)N1CCc1cn(CCOCCOCCOc2ccc(-c3cc(=O)c4cc(F)ccc4o3)cc2)nn1 | 28 |  | 10 |  |  |
| O=c1cc(-c2ccc(OCCOCCOCCn3cc(CN(CCOc4ccc5c(=O)cc(-c6ccccc6)oc5c4)Cc4ccccc4)nn3)cc2)oc2ccccc12 | 45 | 48 to 63 | 74 | > 100 | 31.7 |
| O=c1cc(-c2ccc(OCCCc3cn(CCOCCOCCOc4ccc(-c5oc6ccccc6c(=O)c5OCc5ccccc5)cc4)nn3)cc2)oc2cc(F)ccc12 | 37 | 53 | 97 |  |  |
| O=c1cc(-c2ccccc2)oc2cc(OCCOCc3cn(CCOCCOc4ccc(-c5oc6ccccc6c(=O)c5OCc5ccccc5)cc4)nn3)ccc12 | 46 | 56 | 85 |  |  |
| COc1cccc(COc2c(-c3ccc(OCCCCc4cn(CCOCCOc5ccc(-c6cc(=O)c7ccccc7o6)cc5)nn4)cc3)oc3ccccc3c2=O)c1 | 40 |  | 63 |  |  |
| O=C(/C=C/c1ccc(OCCCCc2cn(CCOCCOc3ccc(-c4cc(=O)c5ccccc5o4)cc3)nn2)cc1)c1ccccc1O | 39 | 56 | 83 |  |  |
| O=C1c2ccccc2C(=O)N1CCc1cn(CCOCCOCCOc2ccc(-c3cc(=O)c4ccccc4o3)cc2)nn1 | 28 |  | 4 |  |  |
| COCOc1cc(OCc2ccccc2)c2c(=O)cc(-c3ccc(OCCCc4cn(CCOCCOc5ccc(-c6cc(=O)c7ccccc7o6)cc5)nn4)cc3)oc2c1 | 39 | 64 | 95 |  |  |
| O=C(/C=C/c1ccc(OCCCCc2cn(CCOCCOc3ccc(-c4cc(=O)c5ccccc5o4)cc3)nn2)cc1)c1ccc(F)cc1O | 42 | 66 | 90 |  |  |
| O=C1c2ccccc2C(=O)N1CCc1cn(CCOCCOCCOc2ccc(-c3oc4ccccc4c(=O)c3OCc3ccccc3)cc2)nn1 | 34 |  | 16 |  |  |
| O=c1cc(-c2ccccc2)oc2cc(OCCOCCn3cc(CN(CCOc4ccc5c(=O)cc(-c6ccccc6)oc5c4)Cc4ccccc4)nn3)ccc12 | 46 | 54 | 80 |  |  |
| O=C1c2ccccc2C(=O)N1CCc1cn(CCOc2cccc3c(=O)cc(-c4ccccc4)oc23)nn1 | 37 |  | 11 |  |  |
| O=c1cc(-c2ccc(OCCCc3cn(CCOCCOCCOc4ccc(-c5cc(=O)c6cc(F)ccc6o5)cc4)nn3)cc2)oc2ccccc12 | 46 |  | 44 |  |  |
| O=C1c2ccccc2C(=O)N1CCc1cn(CCOCCOc2ccc(-c3cc(=O)c4ccccc4o3)cc2)nn1 | 37 |  | 18 |  |  |
| O=c1cc(-c2ccc(OCCCc3cn(CCOCCOCCOc4ccc(-c5oc6ccccc6c(=O)c5OCc5ccccc5)cc4)nn3)cc2)oc2ccccc12 | 45 | 62 | 39 |  |  |
| O=C1c2ccccc2C(=O)N1CCc1cn(CCOCCOCCOc2ccc3c(=O)cc(-c4ccccc4)oc3c2)nn1 | 41 |  | 23 |  |  |
| O=C1c2ccccc2C(=O)N1CCc1cn(CCOCCOc2ccc(-c3cc(=O)c4cc(F)ccc4o3)cc2)nn1 | 39 |  | 14 |  |  |
| Cc1ccc2oc(-c3ccc(OCCCCc4cn(CCOCCOCCOc5ccc6c(=O)cc(-c7ccccc7)oc6c5)nn4)cc3)cc(=O)c2c1 | 33 | 65 | 89 |  |  |
| O=c1cc(-c2ccc(OCCOCCn3cc(CN(Cc4ccccc4)Cc4cn(CCOCCOc5ccc(-c6cc(=O)c7ccccc7o6)cc5)nn4)nn3)cc2)oc2ccccc12 | 49 | 79 | 92 |  |  |
| O=c1cc(-c2ccc(OCCOCCn3cc(CN(CCOc4ccc5c(=O)cc(-c6ccccc6)oc5c4)Cc4ccccc4)nn3)cc2)oc2ccccc12 | 26 | 29 | 97 | > 100 | 38.7 |
| Cc1ccc2oc(-c3ccc(OCCCCc4cn(CCOCCOCCOc5ccc(-c6cc(=O)c7ccccc7o6)cc5)nn4)cc3)cc(=O)c2c1 | 39 |  | 68 |  |  |
| O=c1cc(-c2ccccc2)oc2cc(OCCCCc3cn(CCOCCOCCOc4ccc(-c5cc(=O)c6cc(F)ccc6o5)cc4)nn3)ccc12 | 47 | 59 | 92 |  |  |
| O=c1cc(-c2ccc(OCCCc3cn(CCOCCOc4ccc(-c5cc(=O)c6cc(F)ccc6o5)cc4)nn3)cc2)oc2ccccc12 | 39 |  | 43 |  |  |
| CCc1ccc(O)c(C(=O)/C=C/c2ccc(OCCCCc3cn(CCOCCOc4ccc(-c5cc(=O)c6ccccc6o5)cc4)nn3)cc2)c1 | 40 | 66 | 95 |  |  |

| Compound | Survival [1] [%] | Survival [2] [%] | viability at 120 h, 2 µM [3] [%] | IC50 (L929) [µM] | Ratio IC50 (Homo sapiens) |
| --- | --- | --- | --- | --- | --- |
| CN(C)C(=O)CCSC(SCCC(=O)O)c1cccc(/C=C/c2ccc3ccc(Cl)cc3n2)c1 (stereo unspecified) [MK-571] |  |  |  | > 100 |  |
| O=c1cc(-c2ccc(OCCCc3cn(CCOCCOc4cccc(-c5oc6ccccc6c(=O)c5OCc5ccccc5)c4)nn3)cc2)oc2cc(F)ccc12 | 45 | 55 | 99 |  |  |
| O=c1cc(-c2ccc(OCCCc3cn(CCOCCOc4ccc5c(=O)cc(-c6ccccc6)oc5c4)nn3)cc2)oc2ccccc12 | 39 |  | 39 |  |  |
| O=c1[nH]c(-c2ccc(OCCCc3cn(CCOCCOc4ccc5c(=O)cc(-c6ccccc6)oc5c4)nn3)cc2)nc2ccccc12 | 49 | 70 | 65 |  |  |
| O=c1cc(-c2ccc(OCCCc3cn(CCOCCOCCOc4ccc5c(=O)cc(-c6ccccc6)oc5c4)nn3)cc2)oc2ccccc12 | 42 | 54 | 49 |  |  |
| O=c1cc(-c2ccc(OCCOCCOCCn3cc(CN(Cc4ccccc4)Cc4cn(CCOCCOCCOc5ccc(-c6cc(=O)c7ccccc7o6)cc5)nn4)nn3)cc2)oc2ccccc12 | 29 |  | 49 |  |  |
| COc1cccc(COc2c(-c3ccc(OCCCCc4cn(CCOCCOCCOc5ccc(-c6oc7ccccc7c(=O)c6OCc6ccccc6)cc5)nn4)cc3)oc3ccccc3c2=O)c1 | 33 |  | 53 |  |  |
| COc1cccc(COc2c(-c3ccc(OCCOCCn4cc(COCCOc5ccc6c(=O)cc(-c7ccccc7)oc6c5)nn4)cc3)oc3ccccc3c2=O)c1 | 47 | 71 | 88 |  |  |
| Cc1ccc2oc(-c3ccc(OCCOCCOCCn4cc(CN(Cc5ccccc5)Cc5cn(CCOCCOCCOc6ccc(-c7cc(=O)c8cc(C)ccc8o7)cc6)nn5)nn4)cc3)cc(=O)c2c1 | 52 |  |  |  |  |
| O=c1cc(-c2ccc(OCCOCCn3cc(-c4ccc(-c5cn(CCOCCOc6ccc(-c7cc(=O)c8cc(F)ccc8o7)cc6)nn5)cc4)nn3)cc2)oc2ccc(F)cc12 | 77 |  |  |  |  |
| O=C(/C=C/c1ccc(OCCCCc2cn(CCOCCOCCOc3ccc(-c4cc(=O)c5ccccc5o4)cc3)nn2)cc1)c1ccc(F)cc1O | 55 |  |  |  |  |
| O=c1cc(-c2ccccc2)oc2cc(OCCOCCOCCn3cc(CCCOc4ccc(-c5cc(=O)c6cc(F)ccc6o5)cc4)nn3)ccc12 | 40 |  | 105 |  |  |
| Cc1ccc(C(=O)/C=C/c2ccc(OCCCCc3cn(CCOCCOc4cccc(-c5oc6ccccc6c(=O)c5OCc5ccccc5)c4)nn3)cc2)c(O)c1 | 79 |  |  |  |  |
| COc1cccc(COc2c(-c3ccc(OCCOCCn4cc(CCCCOc5ccc(/C=C/C(=O)c6ccc(C)cc6O)cc5)nn4)cc3)oc3ccccc3c2=O)c1 | 78 |  |  |  |  |
| Cc1ccc2oc(-c3ccc(OCCOCCOCCn4cc(-c5cccc(-c6cn(CCOCCOCCOc7ccc(-c8cc(=O)c9cc(C)ccc9o8)cc7)nn6)c5)nn4)cc3)cc(=O)c2c1 | 77 |  |  |  |  |
| O=C1c2ccccc2C(=O)N1CCc1cn(CCOCCOc2ccc3c(=O)cc(-c4ccccc4)oc3c2)nn1 | 51 |  |  |  |  |
| Cc1ccc2oc(-c3ccc(OCCOCCOCCn4cc(-c5ccc(-c6cn(CCOCCOCCOc7ccc(-c8cc(=O)c9cc(C)ccc9o8)cc7)nn6)cc5)nn4)cc3)cc(=O)c2c1 | 74 |  |  |  |  |
| C#CCCCCOc1ccc(/C=C/C(=O)c2cc(CC)ccc2O)cc1 | 103 |  |  |  |  |
| COc1cccc(COc2c(-c3ccc(OCCCCc4cn(CCOCCOCCOc5ccc(-c6cc(=O)c7cc(C)ccc7o6)cc5)nn4)cc3)oc3ccccc3c2=O)c1 | 46 |  | 50 |  |  |
| O=c1cc(-c2ccccc2)oc2cc(OCCn3cc(CN(Cc4ccccc4)Cc4cn(CCOc5ccc6occ(-c7ccccc7)c(=O)c6c5)nn4)nn3)ccc12 | 96 |  |  |  |  |
| O=c1cc(-c2ccccc2)oc2cc(OCCOCCn3cc(-c4cccc(-c5cn(CCOCCOc6ccc7oc(-c8ccccc8)cc(=O)c7c6)nn5)c4)nn3)ccc12 | 76 |  |  |  |  |
| O=c1cc(-c2ccc(OCCCc3cn(CCOc4cccc5c(=O)cc(-c6ccccc6)oc45)nn3)cc2)oc2ccccc12 | 69 |  |  |  |  |
| C#CCN(CC#C)Cc1ccccc1 | 81 |  |  |  |  |
| C#Cc1cccc(C#C)c1 | 84 |  |  |  |  |
| C#CCN(CCOc1ccc2c(=O)cc(-c3ccccc3)oc2c1)Cc1ccccc1 | 86 |  |  |  |  |

Source: ChEMBL document CHEMBL4257575, “Discovery of Novel Flavonoid Dimers To Reverse Multidrug Resistance Protein 1 (MRP1, ABCC1) Mediated Drug Resistance in Cancers Using a High Throughput Platform with "Click Chemistry"” (J Med Chem, 2018)
